From publication PMC8811919 (ACS Omega, 2022) come the findings set out here.

In experiment [1] the target is T1, urease (Canavalia ensiformis, UniProt P07374). Kind of experiment: Urease inhibitory assay. It counts as biochemical. In outline:
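Urease in pH 8.2 buffer (0.01 M K2HPO4·3H2O, 1 mM EDTA, 0.01 M LiCl) with 100 mM urea, incubated 15 min at 30 °C with test compound added from a 1 mM solution. Ammonia detected by indophenol: alkali (0.5% NaOH, 0.1% active chloride NaOCl) plus phenol reagent (1% phenol, 0.005% nitroprusside). A630 read after 50 min as change per min; triplicate; acetohydroxamic acid standard; % inhibition.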

Experiment [2] deals with MCF-7 (human breast adenocarcinoma). The experiment is described as follows: Cell viability in treated cell lines. It counts as cell-based. Particulars: MCF7, 72 h. In outline: (§1)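 Cells were kept in RPMI 1640 with 10% FCS and penicillin/streptomycin at 37 °C, 5% CO2. They were seeded at 6000 cells/well, held 24 h, then given test compound at 0, 15.62, 31.25, 62.5, 125, 250, 500 and 1000 […] for 72 h. MTT (5 mg/mL) was added for 4 h, formazan dissolved in DMSO, and A570 read. Treatment was done in triplicate. EC50 came from sigmoidal variable-slope nonlinear regression of % growth inhibition.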

For experiment [3], the system named is HeLa (cervical cancer). The experiment is described as follows: Cell viability in treated cell lines. Particulars: Homo sapiens, 72 h, read-out: EC50 HeLa. The class given is cell-based. The method, boiled down: as §1
In experiment [4] the test system is MCF-7 cells. The experiment is described as follows: Early apoptosis study. The class given is cell-based, human. Conditions: treated at EC50 of 72 h for 6 and 9 h. In outline:
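MCF-7 cells were seeded at 10,000 cells/well and held 24 h at 37 °C. The medium was replaced with test compound, alongside a positive control and an untreated control, for 6 and 9 h. Cells were stained with Annexin V-FITC (green) and PI (red) in binding buffer for 10 min at 37 °C. They were imaged by widefield high-content imaging to score early versus late apoptosis and necrosis.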

The subject of experiment [5] is MCF-7 cells. The experiment is described as follows: Late apoptosis study. It counts as cell-based, human. Particulars: treated at EC50 of 72 h, 36 h incubation. In outline:
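MCF-7 cells were seeded at 2 × 10^4 on chamber slides and held 24 h at 37 °C, then exposed to test compound for 36 h; untreated cells served as control. Cells were fixed in 4% paraformaldehyde/PBS (pH 7.4) for 25 min at 4 °C and permeabilised with 0.2% Triton X-100 for 5 min. DNA ends were labelled with rTdT/nucleotide mix at 37 °C in the dark. Diluted SSC was added, and nuclei were counterstained with PI (1 μg/mL, 15 min, RT). FITC signal was imaged by high-content microscopy.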

Experiment [6] addresses T1, urease. The experiment is described as follows: Kinetic study of urease inhibition. The class given is biochemical.

Where two headings read alike, the source gives them in different places.

T1 sequence (P07374 whole entry, looked up): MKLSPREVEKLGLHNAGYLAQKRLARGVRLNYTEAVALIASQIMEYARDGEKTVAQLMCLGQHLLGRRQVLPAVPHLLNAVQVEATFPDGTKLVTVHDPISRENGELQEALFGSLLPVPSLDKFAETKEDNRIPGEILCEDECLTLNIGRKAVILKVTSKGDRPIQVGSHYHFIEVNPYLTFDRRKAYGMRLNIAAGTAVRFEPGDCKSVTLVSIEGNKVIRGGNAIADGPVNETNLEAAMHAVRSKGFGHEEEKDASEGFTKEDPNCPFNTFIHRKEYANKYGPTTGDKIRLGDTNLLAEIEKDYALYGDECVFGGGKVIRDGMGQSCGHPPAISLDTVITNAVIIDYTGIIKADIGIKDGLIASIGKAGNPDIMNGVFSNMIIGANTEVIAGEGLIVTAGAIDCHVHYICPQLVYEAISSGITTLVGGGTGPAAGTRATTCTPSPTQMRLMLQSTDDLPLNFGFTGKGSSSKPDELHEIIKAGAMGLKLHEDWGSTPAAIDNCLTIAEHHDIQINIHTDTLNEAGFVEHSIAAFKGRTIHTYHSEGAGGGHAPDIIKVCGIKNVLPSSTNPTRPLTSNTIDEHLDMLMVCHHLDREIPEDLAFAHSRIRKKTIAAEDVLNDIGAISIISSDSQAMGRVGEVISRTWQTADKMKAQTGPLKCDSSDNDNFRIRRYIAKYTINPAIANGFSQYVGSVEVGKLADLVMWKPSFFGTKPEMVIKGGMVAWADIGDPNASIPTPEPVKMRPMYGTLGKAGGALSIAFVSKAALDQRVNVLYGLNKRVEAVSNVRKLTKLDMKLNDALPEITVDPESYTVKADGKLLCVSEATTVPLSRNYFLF

For the compound `CC(=O)Nc1ccc(C2CC(c3ccccc3O)=NN2c2ccccc2)cc1` (stereo not shown) [Compound 2j, 1-Phenyl-3(2-hydroxy-phenyl)-5-(4-acetamidophenyl)-2-pyrazoline], in experiment [1], half-maximal inhibition (IC50) required 13.7 ± 0.47 µM. Moreover, the EC50 in experiment [2] (read-out: EC50 MCF-7) and in experiment [3] was > 500 µM throughout.

On to `Cc1ccc(C2CC(c3ccccc3O)=NN2c2ccccc2)c(C)c1` (stereo not shown) [Compound 2p, 1-Phenyl-3(2-hydroxy-phenyl)-5(2,4-dimethyl-phenyl)-2-pyrazoline], for which the IC50 – broadly, the concentration that inhibits the measured activity by half – in experiment [1] worked out at 12.2 ± 0.38 µM. In addition, the EC50 in experiment [2] (read-out: EC50 MCF-7) and in experiment [3] was > 500 µM throughout.

Turning to `COc1ccc(C2CC(c3ccccc3O)=NN2c2ccccc2)cc1` (stereo not shown) [Compound 2e, 1-Phenyl-3(2-hydroxy-phenyl)-5-(4-methoxyphenyl)-2-pyrazoline], the IC50 in experiment [1] stood at 15.4 ± 0.38 µM. Besides, the EC50 in experiment [2] (read-out: EC50 MCF-7) and in experiment [3] was > 500 µM in each case.

Regarding `Oc1ccccc1C1=NN(c2ccccc2)C(c2ccc(Br)cc2)C1` (stereo not shown) [Compound 2c, 1-Phenyl-3(2-hydroxy-phenyl)-5-(4-bromo-phenyl)-2-pyrazoline], the midpoint of inhibition in experiment [1], the IC50, lay at 12.6 ± 0.43 µM. The EC50 in experiment [2] (read-out: EC50 MCF-7) and in experiment [3] was > 500 µM each time.

With `Oc1ccccc1C1=NN(c2ccccc2)C(c2ccccc2)C1` (stereo not shown) [Compound 2l, 1-Phenyl-3(2-hydroxy-phenyl)-5-phenyl-2-pyrazoline], the “urease IC50 ± SEM” value in experiment [1] (pH 8.2, 30 °C, 100 mM urea) is given as “NA* ^a”. The EC50 – broadly, the concentration needed to bring the measured effect to its halfway point – in experiment [2] (read-out: EC50 MCF-7) was 120 ± 0.1 µM; in experiment [3] it was 510 µM. Moreover, the “mode of MCF-7 cell death (Annexin V-FITC/PI staining)” value in experiment [4] is reported as “induce early apoptosis”. For the same compound, the “DNA fragmentation (TUNEL, green stain of nuclei)” value in experiment [5] is “morphologically detectable (green)”.

`COc1cc(C2CC(c3ccccc3O)=NN2c2ccccc2)cc(OC)c1OC` (stereo not shown) [Compound 2d, 1-Phenyl-3(2-hydroxy-phenyl)-5-(3,4,5-trimethoxyphenyl)-2-pyrazoline]: the IC50 in experiment [1] came out at 13.3 ± 0.25 µM. Besides, the EC50 in experiment [2] (read-out: EC50 MCF-7) and in experiment [3] was > 500 µM throughout.

In turn, `O=C(O)c1ccc(C2CC(c3ccccc3O)=NN2c2ccccc2)cc1` (stereo not shown) [Compound 2h, 1-Phenyl-3(2-hydroxy-phenyl)-5-(4-carboxyphenyl)-2-pyrazoline] showed an IC50 in experiment [1] of 11.3 ± 0.51 µM. For the same compound, the EC50 in experiment [2] (read-out: EC50 MCF-7) and in experiment [3] was > 500 µM in each case.

For `COc1ccc(C2CC(c3ccccc3O)=NN2c2ccccc2)cc1OC` (stereo not shown) [Compound 2g, 1-Phenyl-3(2-hydroxy-phenyl)-5-(3,4-dimethoxyphenyl)-2-pyrazoline], the IC50 in experiment [1] was 9.13 ± 0.25 µM. In addition, the inhibition constant (Ki) (in general, the dissociation constant of the complex between target and ligand, obtained from inhibition or displacement) in experiment [6] came out at 19.1 µM. Also, the mode of inhibition entry in experiment [6] (urease) is recorded as “competitive inhibition”. For the same compound, in experiment [6] (urease, at a 20 μM inhibitor concentration), the maximal velocity (Vmax) – broadly, the rate approached at saturating substrate – amounted to 5.76 µM/min. For the same compound, the EC50 in experiment [2] (read-out: EC50 MCF-7) and in experiment [3] was > 500 µM in each case.

With `CCCCCOC(=O)Nc1nc(=O)n([C@@H]2O[C@H](C)[C@@H](O)[C@H]2O)cc1F` [CP, capecitabine, reference compound], the EC50 in experiment [2] (read-out: EC50 on MCF-7) stood at 980 µM. For the same compound, the “DNA fragmentation (TUNEL, green stain of nuclei)” value in experiment [5] is “green-stained nuclei were observed”.
